Bioassay records: PubChem, Sanford-Burnham Center for Chemical Genomics
Apaf-1 act: activators of human Apaf-1 apoptosome | O14727 | Apaf-1 apoptosome caspase-3 activation, DEVD-Rh110 fluorescence; active compounds read low | activity change, negative = activation, % at 20 µM | hit rate 0.31% among 330,000;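 active = activity change at or below -40% at 20 µM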
Target sequence (O14727 whole entry, looked up): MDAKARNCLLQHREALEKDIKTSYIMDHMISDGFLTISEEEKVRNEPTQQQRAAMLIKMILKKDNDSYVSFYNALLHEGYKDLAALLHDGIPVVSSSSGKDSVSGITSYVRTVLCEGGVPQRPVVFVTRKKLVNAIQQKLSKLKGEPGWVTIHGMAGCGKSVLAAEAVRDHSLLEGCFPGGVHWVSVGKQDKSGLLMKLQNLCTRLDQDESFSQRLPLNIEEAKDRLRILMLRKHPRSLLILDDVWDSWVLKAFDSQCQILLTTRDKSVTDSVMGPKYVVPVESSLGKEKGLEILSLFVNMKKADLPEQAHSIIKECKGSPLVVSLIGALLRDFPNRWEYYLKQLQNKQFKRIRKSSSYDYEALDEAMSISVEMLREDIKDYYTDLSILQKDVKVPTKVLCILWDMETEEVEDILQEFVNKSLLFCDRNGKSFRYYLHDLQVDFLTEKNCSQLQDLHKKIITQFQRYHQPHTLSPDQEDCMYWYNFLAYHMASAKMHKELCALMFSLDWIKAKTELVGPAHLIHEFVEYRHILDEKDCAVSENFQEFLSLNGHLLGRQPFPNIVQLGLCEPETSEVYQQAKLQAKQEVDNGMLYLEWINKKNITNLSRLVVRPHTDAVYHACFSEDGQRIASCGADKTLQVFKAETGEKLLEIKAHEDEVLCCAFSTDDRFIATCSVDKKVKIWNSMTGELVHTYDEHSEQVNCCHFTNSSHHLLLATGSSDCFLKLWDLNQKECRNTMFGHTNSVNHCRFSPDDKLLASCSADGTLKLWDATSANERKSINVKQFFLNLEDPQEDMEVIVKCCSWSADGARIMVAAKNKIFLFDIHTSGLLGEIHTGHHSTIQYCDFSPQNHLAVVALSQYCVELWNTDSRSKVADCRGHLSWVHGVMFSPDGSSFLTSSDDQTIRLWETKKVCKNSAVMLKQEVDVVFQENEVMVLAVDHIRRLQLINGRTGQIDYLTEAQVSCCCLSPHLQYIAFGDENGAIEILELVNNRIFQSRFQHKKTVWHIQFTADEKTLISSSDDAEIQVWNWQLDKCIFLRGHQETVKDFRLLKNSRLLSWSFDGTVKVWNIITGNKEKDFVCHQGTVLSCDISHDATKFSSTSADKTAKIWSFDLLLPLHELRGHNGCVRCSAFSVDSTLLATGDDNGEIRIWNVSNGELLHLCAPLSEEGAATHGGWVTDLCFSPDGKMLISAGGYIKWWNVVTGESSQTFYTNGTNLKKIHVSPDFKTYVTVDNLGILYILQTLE
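Material: biochemical Apaf-1 apoptosome reconstitution; Medium: 20 mM HEPES buffer, pH 7.5, containing CHAPS and BSA; Reagent: dATP, cytochrome c, and (Z-DEVD)2-Rh110 caspase-3 substrate; Times: 30 min preincubation, 50 min reaction, room temperature; Signal: Rh110 fluorescence, excitation 480 nm, emission 540 nm; Measure: Caspase-3 activity via Apaf-1.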
Rh110 act interf: Rh110 signal interference in Apaf-1 activator counter-screen; shares compounds with Apaf-1 act; Rh110 fluorescence interference, quenched caspase reaction, Ex480/Em540; fluorescence interference (activity change), % at 20 µM, hits read low; 980 tested, under 10 active; AID 504616;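 active = mean activity change at or below -40% when tested at 20 µM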
Apaf-1 act conf2: confirmation of human Apaf-1 activators; shares compounds with Apaf-1 act; reconstituted apoptosome caspase-3 activity, DEVD-Rh110 fluorescence; active compounds read low; activity change, negative = activation, % at 20 µM; hit rate 5% among 980;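 active = mean activity change at or below -40%, meaning activation of 40% or more, at 20 µM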
Apaf1 act interf: counter-screen for Apaf-1 activators: fluorescence interference, dose response; shares compounds with Apaf-1 act; fluorescence interference counterscreen, Apaf-1 activator assay; EC50, µM; 55 tested, under 10 active; call rule not given here
A number is an active result. Not all results are given here.

`CN(C)c1cccc2c1c(NS(=O)(=O)c1cn(C)cn1)nn2C` gave Apaf-1 act inactive.
O=C1C(Cl)=C(NCc2cccnc2)C(=O)c2ccccc21 was read as Apaf-1 act inactive.
For Fc1ccc(CN2CCSCC2)cc1Br the results were Apaf-1 act -115, Rh110 act interf inactive and Apaf-1 act conf2 inactive.
Screening CCCN[C@H]1CCc2nc(N)sc2C1 returned Apaf-1 act inactive.
`CSc1ccc2c(c1)N(CCC1CCCCN1C)c1ccccc1S2` (configuration not stated) gave Apaf-1 act inactive.
Screening Nc1ccc(N(CCO)CCO)cc1 returned Apaf-1 act inactive.
CCN1CCN(Cc2ccc(NC(=O)c3cc(NC(=O)c4cncc(-c5ccc(C#N)cc5)c4)cc(OC)c3)cc2C(F)(F)F)CC1 was read as Apaf-1 act inactive.
`CC(C)n1ncc2c(C(=O)Nc3ccc(S(N)(=O)=O)cc3)cc(C3CC3)nc21` gave Apaf-1 act inactive.
Screening Oc1c(Cl)cc(Cl)c2c1NCCC2 returned Apaf-1 act inactive.
CCOc1ccc(OCC(=O)OCn2c(SC)nnc(C)c2=O)cc1 was read as Apaf-1 act -75.9, Rh110 act interf inactive and Apaf-1 act conf2 inactive.
`O=[N+]([O-])c1cccc(C2(O)COc3ccccc3O2)c1` (configuration not stated) gave Apaf-1 act -83, Rh110 act interf inactive and Apaf-1 act conf2 inactive.
For C#CCOCCOCCOCCNc1nc(N2CCN(C(=O)[C@H]([C@@H](C)CC)n3cc([C@@H](N)CO)nn3)CC2)nc(N2CCN(C(=O)[C@H](Cc3cc4ccccc4[nH]3)n3cc([C@@H](N)Cc4ccc(O)cc4)nn3)CC2)n1 the results were Apaf-1 act inactive.
Screening O=C(O)c1cccc(NC2=C(n3nnc4ccccc43)C(=O)c3ccccc3C2=O)c1 returned Apaf-1 act inactive.
`Cc1cc(=O)n(-c2ccc3ccccc3n2)[nH]1` gave Apaf-1 act inactive.
O=C1Nc2ccccc2Nc2ccc([N+](=O)[O-])cc21 was read as Apaf-1 act inactive.
CC(/C=N/NC(=O)Cc1cc(=O)[nH][nH]1)=C\c1ccccc1 was read as Apaf-1 act inactive.
Screening Cc1cccc(NC(=O)c2cc(NC(=O)C3CCCCC3C(=O)O)ccc2N2CCOCC2)c1 (configuration not stated) returned Apaf-1 act -126.7, Rh110 act interf inactive and Apaf-1 act conf2 inactive.
`C=CCn1c(SCC(=O)Nc2sccc2C(N)=O)nc2sc(CC)cc2c1=O` gave Apaf-1 act inactive.
For COCCCC1CCN(Cc2nc(-c3ccccc3)no2)CC1 the results were Apaf-1 act -51, Rh110 act interf inactive and Apaf-1 act conf2 inactive.
`OC(CNCC1CCCO1)Cn1c2ccc(Cl)cc2c2cc(Cl)ccc21` (configuration not stated) gave Apaf-1 act inactive.
For COc1ccc(/C=N/NC(=O)CNC(=O)/C=C/c2ccco2)cc1OC the results were Apaf-1 act -408, Rh110 act interf inactive and Apaf-1 act conf2 inactive.
`COC(=O)C1=C(C)N(Cc2ccccc2)C(=NCc2cc(OC)c(OC)c(OC)c2)N[C@H]1CCc1ccccc1` gave Apaf-1 act inactive.
For COc1ccc2c(c1)Cc1sc(NC(=O)c3cccs3)nc1-2 the results were Apaf-1 act inactive.
`N#Cc1ccccc1NC(=O)CN1CCN(Cc2ccccc2)CC1` gave Apaf-1 act -41.6, Rh110 act interf inactive and Apaf-1 act conf2 inactive.
For CC(=O)[C@H]1[C@H](c2cccc(Cl)c2)C(C#N)(C#N)[C@@H]2c3ccccc3C=CN21 the results were Apaf-1 act inactive.
`CN(Cc1ccc(F)cc1)Cc1nc(CCc2ccccc2)no1` gave Apaf-1 act -143, Rh110 act interf inactive and Apaf-1 act conf2 inactive.
`COc1cccc(-c2cc(C(=O)N3CCN(c4ccc(F)cc4)CC3)no2)c1` gave Apaf-1 act -69.0, Rh110 act interf inactive and Apaf-1 act conf2 inactive.
For O=C(NCc1ccccn1)c1cccc(NS(=O)(=O)c2cccc(F)c2)c1 the results were Apaf-1 act -43.1, Rh110 act interf inactive and Apaf-1 act conf2 inactive.
For Cc1cccc(C(=O)N/N=C/c2ccncc2)c1 the results were Apaf-1 act -45, Rh110 act interf inactive and Apaf-1 act conf2 inactive.
`CC(=O)N1CCN(C(=S)Nc2ccc(SC(F)F)cc2)CC1` gave Apaf-1 act inactive.
Screening COc1ccc(C(=O)Nc2ccccc2C(=O)NC(Cc2ccc(O)cc2)C(=O)NNC(=O)c2ccccc2Cl)cc1 (configuration not stated) returned Apaf-1 act -47.6, Rh110 act interf inactive and Apaf-1 act conf2 inactive.
Screening CCN(CC)CCCNC1=C(Cl)C(=O)c2ccccc2C1=O returned Apaf-1 act inactive.
For Cc1coc2c1C(=O)C(=O)c1c-2ccc2c(C)cccc12 the results were Apaf-1 act inactive.
For CN(C)CCCNC(=O)C(=O)NCC1OCCN1S(=O)(=O)c1cccs1 (configuration not stated) the results were Apaf-1 act inactive.
Screening Brc1ccc(-c2cn3nc4c(nc3n2)CCCC4)cc1 returned Apaf-1 act inactive.
Cc1cc2c(N)cccc2nn1 was read as Apaf-1 act inactive.
Screening O=C(CSc1nc(=O)n2ccccc2n1)NCc1ccccc1Cl returned Apaf-1 act inactive.
`O=C(Cc1ccccc1Cl)NC1(O)C(=O)c2ccccc2C1=O` gave Apaf-1 act inactive.
For O=C1c2ccccc2[C@@H]2C[C@@H](O)[C@H](Nc3cccc4ccccc34)CCN12 the results were Apaf-1 act inactive.
CC[C@@H](C)[C@@H]1CN([C@@H](C)CN2CCC[C@H]2CN2C(N)=NC[C@@H]2Cc2ccccc2)C(=N)N1CCc1ccc(Cl)c(Cl)c1 was read as Apaf-1 act inactive.
For OCC1(Cc2ccccc2)CCN(Cc2ccc(-c3ccco3)cc2)CC1 the results were Apaf-1 act -81.6, Rh110 act interf inactive and Apaf-1 act conf2 inactive.
`Cc1ccc(/C=N/NC(=O)c2ccncc2)cc1` gave Apaf-1 act -499, Rh110 act interf inactive and Apaf-1 act conf2 inactive.
